Assay results reported in ChEMBL document CHEMBL4613263, “Optimization of Tetrahydroindazoles as Inhibitors of Human Dihydroorotate Dehydrogenase and Evaluation of Their Activity and In Vitro Metabolic Stability” (J Med Chem, 2020).
Calls of active or inactive are those of the source. No cut-off for these calls is given here.

How the values were obtained:
[1] = biological target: T1, Dihydroorotate dehydrogenase (quinone), mitochondrial (Homo sapiens, UniProt Q02127); assay: Inhibition of DHOH in human ARN8 cells assessed as increase in caspase 3/7 activity at 20 nM incubated for 48 hrs in presence of pan-caspase inhibitor, Z-VAD-FMK by live cell imaging analysis; format: cell-based
Procedure, shortened: (§1)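 ARN8 cells seeded at 4×10^3 per well and left 24 h, then given 20 nM compound in medium containing 2 µM caspase-3/7 substrate and 0.3 µM YOYO-3 (0.2% DMSO). Where indicated, 100 µM uridine or 20 µM Z-VAD-FMK was added. Cells imaged every 2 h for 48.5 h in an IncuCyte. Positive-cell counts per mm² normalized to confluence %; mean ± SD of three technical replicates.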

[2] = Antiproliferative activity against human ARN8 cells assessed as reduction in cell viability incubated for 72 hrs by SRB assay; format: functional, cell-based; settings: Homo sapiens, ARN8, 72 h; read-out: IC50
[3] = biological target: T1, Dihydroorotate dehydrogenase (quinone), mitochondrial; assay: Inhibition of DHOH in human ARN8 cells assessed as increase in YOYO3 positive cells at 20 nM incubated for 48 hrs in presence of pan-caspase inhibitor, Z-VAD-FMK measured every 2 hrs by YOYO-3 staining based live cell imaging analysis; procedure, shortened: as §1
Homo sapiens = organism: Homo sapiens; assay: Antiproliferative activity against human ARN8 cells assessed as reduction in cell viability at 0.005 to 10 uM incubated for 72 hrs in presence of 100 uM […], uridine by SRB assay; format: functional, cell-based
[4] = biological target: T1, Dihydroorotate dehydrogenase (quinone), mitochondrial; assay: Inhibition of DHOH in human ARN8 cells assessed as increase in YOYO3 positive cells at 20 nM incubated for 48 hrs in presence of 100 uM […], uridine measured every 2 hrs by YOYO-3 staining based live cell imaging analysis; procedure, shortened: as §1
[5] = biological target: T1, Dihydroorotate dehydrogenase (quinone), mitochondrial; assay: Inhibition of DHODH in human ARN8 cells assessed as induction of DNA damage by measuring increase in p53 phosphorylation at Ser15 at 20 nM incubated for 24 hrs in presence of pan-caspase inhibitor, Z-VAD-FMK by Western blot analysis; format: cell-based
Procedure, shortened: (§2)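 ARN8 cells treated 24 h at 20 nM, with 20 µM Z-VAD-FMK or vehicle added 4.5 h before harvest. Etoposide arm was 20 µM for 1 h alongside Z-VAD-FMK. Lysates normalized for protein and analysed by western blot for p53, p-Ser15 p53, γ-H2AX, H2AX and cleaved PARP (85 kDa) against stain-free total-protein loading.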

[6] = Metabolic stability in human liver microsomes assessed as half life at 1 uM incubated for 60 mins by LC-MS/MS analysis; format: ADME, Microsome; settings: liver microsomes
Procedure, shortened: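 Compound at 1 µM with 1.0 mg/mL human or mouse liver microsomes in 50 mM potassium phosphate pH 7.4, preincubated 5 min at 37 °C. Started with 1 mM NADPH (or blank buffer). Quenched with cold acetonitrile containing glipizide at 0, 5, 15, 30, 60 min. Parent loss tracked by LC-MS/MS in MRM mode; t½ = 0.693/k from slope of peak-area ratio versus time.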

[7] = Cytotoxicity against human HNDF cells assessed as reduction in cell viability incubated for 72 hrs by SRB assay; format: cell-based; settings: Homo sapiens, 72 h; read-out: IC50
Procedure, shortened: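 Human normal dermal fibroblasts seeded at 15×10^2 per well and left 24 h, then exposed to compound for 72 h with 0.1% DMSO final. Cells fixed with TCA at 4 °C for 1 h, stained with SRB, solubilized in 10 mM Tris and read at 490 nm. Values normalized to DMSO control. Tabulated means come only from experiments where IC50 fell below 10 000 nM.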

[8] = biological target: T1, Dihydroorotate dehydrogenase (quinone), mitochondrial; assay: Inhibition of DHODH in human ARN8 cells assessed as increase in p53 level at 20 nM incubated for 24 hrs by Western blot analysis; format: cell-based
Procedure, shortened: (§3)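 ARN8 cells seeded at 15×10^4 per well and left 24 h. Treated 24 h at 20 nM, or with etoposide at 20 µM for 1 h, with 100 µM uridine where indicated. Lysates made in LDS buffer and protein-normalized, then run on 4–15% gels and transferred to PVDF. Phospho-proteins blocked in BSA, others in milk; primary antibodies overnight at 4 °C, ECL detection. Loading judged by stain-free total protein.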

[9] = biological target: T1, Dihydroorotate dehydrogenase (quinone), mitochondrial; assay: Inhibition of recombinant human DHODH using dihydroorotic acid as substrate in presence of 2 nM of DHODH by DCIP assay
[10] = biological target: T1, Dihydroorotate dehydrogenase (quinone), mitochondrial; assay: Inhibition of […] in human ARN8 cells assessed as decrease in Bcl2 protein expression at 20 nM incubated for 24 hrs in presence of pan-caspase inhibitor, Z-VAD-FMK by Western blot analysis; format: cell-based
[11] = biological target: T1, Dihydroorotate dehydrogenase (quinone), mitochondrial; assay: Inhibition of DHODH in human ARN8 cells assessed as induction of DNA damage by measuring increase in gammaH2AX level at 20 nM incubated for 24 hrs in presence of 100 uM […], uridine by Western blot analysis; format: cell-based; procedure, shortened: as §3
[12] = biological target: T1, Dihydroorotate dehydrogenase (quinone), mitochondrial; assay: Inhibition of DHOH in human ARN8 cells assessed as cleaved PARP level at 20 nM incubated for 24 hrs treated with pan-caspase inhibitor, Z-VAD-FMK for 4.5 hrs prior to harvesting by Western blot analysis; format: cell-based; procedure, shortened: as §2
[13] = biological target: T1, Dihydroorotate dehydrogenase (quinone), mitochondrial; assay: Inhibition of DHODH in human ARN8 cells assessed as increase in p53 level at 20 nM incubated for 24 hrs in presence of 100 uM […], uridine by Western blot analysis; format: cell-based; procedure, shortened: as §3
[14] = biological target: T1, Dihydroorotate dehydrogenase (quinone), mitochondrial; assay: Inhibition of DHOH in human ARN8 cells assessed as increase in cleaved PARP level at 20 nM incubated for 24 hrs by Western blot analysis; format: cell-based; procedure, shortened: as §2
[15] = biological target: T1, Dihydroorotate dehydrogenase (quinone), mitochondrial; assay: Inhibition of recombinant human DHODH using dihydroorotic acid as substrate measured for 68 mins by DCIP based colorimetric assay
[16] = Cytotoxicity against human HNDF cells assessed as reduction in cell viability incubated for 72 hrs in presence of 100 uM […], uridine by SRB assay; format: cell-based
Procedure, shortened: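 Normal dermal fibroblasts seeded at 15×10^2 per well and left 24 h, then treated 72 h in medium with 0.1% DMSO final plus 100 µM uridine. Fixed with TCA, stained with 0.4% SRB, dye dissolved in Tris and read at 490 nm. Growth/viability given as % of DMSO control; mean ± SD of three technical replicates.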

[17] = biological target: T1, Dihydroorotate dehydrogenase (quinone), mitochondrial; assay: Inhibition of DHODH in human ARN8 cells assessed as induction of DNA damage by measuring increase in p53 phosphorylation at Ser15 at 20 nM incubated for 24 hrs in presence of 100 uM […], uridine by Western blot analysis; format: cell-based; procedure, shortened: as §3
[18] = biological target: T1, Dihydroorotate dehydrogenase (quinone), mitochondrial; assay: Inhibition of […] in human ARN8 cells assessed as increase in Bax protein expression at 20 nM incubated for 24 hrs in presence of pan-caspase inhibitor, Z-VAD-FMK by Western blot analysis; format: cell-based
[19] = biological target: T1, Dihydroorotate dehydrogenase (quinone), mitochondrial; assay: Inhibition of […] in human ARN8 cells assessed as decrease in Bcl2 protein expression at 20 nM incubated for 24 hrs by Western blot analysis; format: cell-based
[20] = biological target: T1, Dihydroorotate dehydrogenase (quinone), mitochondrial; assay: Inhibition of DHODH in human ARN8 cells assessed as induction of DNA damage by measuring increase in gammaH2AX level at 20 nM incubated for 24 hrs by Western blot analysis; format: cell-based; procedure, shortened: as §3

T1 sequence (Q02127 whole entry): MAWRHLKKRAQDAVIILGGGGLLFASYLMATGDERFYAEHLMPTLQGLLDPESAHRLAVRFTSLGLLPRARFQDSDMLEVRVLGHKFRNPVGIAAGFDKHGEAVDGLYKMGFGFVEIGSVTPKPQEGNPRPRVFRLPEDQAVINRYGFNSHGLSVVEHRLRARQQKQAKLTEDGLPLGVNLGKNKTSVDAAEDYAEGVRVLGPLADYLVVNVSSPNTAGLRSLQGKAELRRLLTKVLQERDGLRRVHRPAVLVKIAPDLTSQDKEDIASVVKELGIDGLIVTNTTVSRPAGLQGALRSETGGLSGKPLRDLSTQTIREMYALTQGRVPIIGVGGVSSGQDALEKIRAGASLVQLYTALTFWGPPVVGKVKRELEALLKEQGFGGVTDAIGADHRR

For `O=C(N[C@@H]1CCCc2c1cnn2-c1ccccc1F)c1ncn2c1CCCC2`, the inhibition [1] was “inactive”, the IC50 [2] was 22 nM and the inhibition [3] was “inactive”. The Activity (Homo sapiens) was “inactive”, the inhibition [4] was “inactive” and the inhibition [5] was “Active”. For the same compound, the half-life at 1 µM [6] was greater than 1 h, the IC50 [7] was greater than 10000 nM and the inhibition [8] was “Active”. For the same compound, the IC50 [9] was 2.3 nM, the inhibition [10] was “Active” and the inhibition [11] was “inactive”. The inhibition [12] was “inactive”, the inhibition [13] was “inactive” and the inhibition [14] was “Active”. For the same compound, the IC50 [15] was less than 5 nM, the Activity [16] was “Toxic” and the inhibition [17] was “inactive”. For the same compound, the inhibition [18] was “Active”, the inhibition [19] was “Active” and the inhibition [20] was “Active”.
